# Screening results deposited in PubChem by The Scripps Research Institute Molecular Screening Center.
# IDE cell inh = inhibitors of human insulin-degrading enzyme in cells; inhibition, % at 5.59 µM; AID 434962; HEK cells, FAbetaB cleavage, fluorescence polarization; 0.41% of 320,000 active; P14735;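 active = percent inhibition above the average of all tested compounds plus 3 SD, set per screening campaign, cut at about 16% in these data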;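 note: IDE supplied by intact live HEK cells; FP after avidin binding of uncleaved biotin substrate so inhibition keeps polarization high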
# IDE act = boosts human insulin-degrading enzyme activity in HEK cells; 0.073% of 340,000 active; activation, % at 5.96 µM; FAbeta-B cleavage, fluorescence polarization; 0% vehicle, 100% cell-free pure enzyme wells;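 active = activation above the mean of all tested compounds plus 3 SD, set per screening campaign, cut at about 17% in these data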
# PREPL inh = inhibits the human prolyl oligopeptidase-like enzyme. Q4J6C6. recombinant PREPL, fluorescence polarization activity-based probe. inhibition, % at 5.96 µM. 0.68% of 320,000 active. AID 2751
# ARFGAP1 inh = inhibits rat ARF GTPase activating protein 1 | Arfgap1-stimulated ARF1 GTP hydrolysis, GDP FP detection | inhibition, % at 16.5 µM | 0.26% of 360,000 active | AID 651572;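 active = inhibition above a per-plate limit, mean inhibition of low control wells plus 3 SD, cut at about 25% in these data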
# Target sequence (Q62848 1-136 limits assumed): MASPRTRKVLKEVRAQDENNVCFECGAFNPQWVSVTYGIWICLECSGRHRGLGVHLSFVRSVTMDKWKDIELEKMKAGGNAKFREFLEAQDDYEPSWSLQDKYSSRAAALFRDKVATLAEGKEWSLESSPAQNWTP
#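 material = rat Arfgap1 catalytic domain, aa 1-136 | also added = human ARF1(Δ1-17)-GTP substrate | compound dosing = one concentration, 16.5 µM, DMSO 1.26% | times = GTP hydrolysis reaction 2 h at 25 °C | measured by = FP, GDP Alexa 633 tracer displaced from anti-GDP antibody, 620/688 nm | evaluation = percent inhibition of Arfgap1-stimulated GTP hydrolysis | replication = single well per compound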
# ASAP1 inh = inhibitors of human ASAP1 ArfGAP activity. 0.19% of 360,000 active. Q9ULH1. inhibition, % at 16.5 µM. ASAP1-stimulated ARF1 GTP hydrolysis, GDP FP detection; in the data active = inhibition above about 25%
# Target sequence (Q9ULH1 325-724 limits assumed): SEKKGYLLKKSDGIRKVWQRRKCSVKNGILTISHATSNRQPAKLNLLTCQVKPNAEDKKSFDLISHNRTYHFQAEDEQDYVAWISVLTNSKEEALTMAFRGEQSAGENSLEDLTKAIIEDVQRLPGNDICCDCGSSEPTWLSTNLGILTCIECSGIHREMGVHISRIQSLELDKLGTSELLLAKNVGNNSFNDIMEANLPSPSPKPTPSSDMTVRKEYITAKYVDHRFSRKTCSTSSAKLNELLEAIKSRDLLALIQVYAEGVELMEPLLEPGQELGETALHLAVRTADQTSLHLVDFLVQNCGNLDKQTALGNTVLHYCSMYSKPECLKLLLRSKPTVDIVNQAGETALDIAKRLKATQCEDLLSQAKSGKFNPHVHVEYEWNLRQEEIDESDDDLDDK
# PREPL confirm = confirmation of human PREPL enzyme inhibitors | recombinant PREPL, fluorescence polarization activity probe | 67% of 2,000 active | shares compounds with PREPL inh | inhibition, % at 5.96 µM
# Hits are given with their value; i = inactive; nt = no result shown; + = active, no number. Only some compounds are listed: those with a hit (about 1.2% of all), similar ones and a draw of the others. Cut-off read from the data, not from the text of the source, unless noted: active = inhibition above about 43%; inactive = the rest.
SMILES,IDE cell inh,IDE act,PREPL inh,ARFGAP1 inh,ASAP1 inh,others
O=C(COc1ccccc1Cl)Nc1ccc(N2CCCC2)cc1,i,i,i,i,i,
COc1cccc(-c2nnc3sc(-c4ccccc4)nn23)c1,i,i,i,i,i,
Cc1cc(C)c(NC(=O)CNC(=O)COC(=O)Cc2ccccc2C)c(C)c1,i,i,i,i,i,
COC(=O)/C(=C\c1ccc([N+](=O)[O-])o1)NC(=O)c1ccccc1,i,i,i,i,i,
CN(C)CCNc1ncnc2c1sc1nc(-c3ccccc3)c3c(c12)CCCC3,i,31.6,i,i,i,
CCOc1ccc(S(=O)(=O)N2CCOCC2)cc1NC(=O)CCOc1ccc(C(C)(C)C)cc1,nt,i,nt,i,i,
COc1ccc(NC(=O)C(c2ccnc3ccccc23)n2c(=O)c(-c3ccccc3)nc3ccccc32)cc1 (configuration not stated),nt,nt,nt,i,i,
CC1=NCC(C)c2c1[nH]c1ccccc21 (configuration not stated),i,i,45,i,i,PREPL confirm=i
CN1CCN(C(=O)C2=C[C@@H](c3ccc(C(F)(F)F)cc3)C[C@@H](OCCCCO)O2)CC1,i,i,45,i,i,PREPL confirm=54
CC(=O)Nc1ccc(NC(=O)C2CCCN(C(=O)c3ccc(Cl)cc3)C2)cc1 (configuration not stated),i,i,i,i,i,
CC(C)(C)[C@@H]1COC(=O)[C@@H](Cc2ccc(F)cc2)CC/C=C\C[C@@H](CC(=O)N(CCO)Cc2ccccc2)C(=O)N1,i,i,55,i,i,PREPL confirm=50
COc1ccc(NC(=O)COC(=O)c2c3c(nc4ccccc24)CCCC3)cc1,i,i,i,i,i,
O=C(N/N=C1\CCCc2c1[nH]c1ccc(Cl)cc21)c1ccncc1,i,i,45,i,i,PREPL confirm=55
O=C1CCCc2ccccc2N1Cc1ccccc1Cl,i,i,i,25.1,i,
COCCN(C(=O)Cc1coc2cc(C)c(C)cc12)c1c(N)n(Cc2ccccc2)c(=O)[nH]c1=O,i,i,i,i,i,
CN1CCN(CCCN2c3ccccc3Sc3ccc(Cl)cc32)CC1,i,i,63.1,i,i,PREPL confirm=55.5
CC(=O)N1CCN(C(=O)c2cccc(S(=O)(=O)N3CCN(c4ccccc4)CC3)c2)CC1,i,i,i,i,i,
CC(C)CC(c1nnnn1Cc1cccs1)N1CCN(c2nc3ccccc3s2)CC1 (configuration not stated),i,i,44,i,i,PREPL confirm=i
COc1cc2cc(CCO)oc(=O)c2cc1OC,i,i,i,i,i,
CSCCC(NC(=O)c1ccccc1Cl)C(=O)N(C)CC(=O)Nc1ccc(N2CCOCC2)cc1 (configuration not stated),i,i,i,i,i,
Cc1ccc(S(=O)(=O)N2CCN(C(=O)c3cc(S(=O)(=O)N(C)C)ccc3N3CCCC3)CC2)cc1,i,i,i,i,i,
CCC(CNc1cc(OC)cc2cccnc12)NC1CCCCC1 (configuration not stated),i,i,54,i,i,PREPL confirm=44
CCN(CC)c1nc2c3c(nc4c(c3c1C#N)CC(=O)N4c1ccc(Cl)cc1)NC(C)=N2,i,i,66,i,i,PREPL confirm=65
Cn1c(=O)c2cc(NC(=O)CCc3cccnc3)ccc2n1Cc1cccc(C(F)(F)F)c1,nt,nt,nt,i,i,
COc1ccc2c(c1)c(C(=O)N/N=C/c1cccc(Br)c1)c(C)n2C,17.5,i,i,i,i,
SMILES,IDE cell inh,IDE act,PREPL inh,ARFGAP1 inh,ASAP1 inh,others
C=CCn1c(N)c(-c2nc3ccccc3n2C)sc1=S,i,i,44,i,i,PREPL confirm=i
CCN(CC)c1ccc(NC(=O)CN2CCN(S(=O)(=O)c3cc(Cl)ccc3OC)CC2)cc1,i,i,72,i,i,
CCN1CCN(c2ccc(NC(=O)COc3ccccc3Cl)cc2)CC1,i,i,47.4,i,i,PREPL confirm=i
C(=N\Nc1nc2ccccc2[nH]1)/c1cccc2cccnc12,i,i,63,i,i,PREPL confirm=53
COC(=O)CCN1CCC2CC1c1cc(-c3cccc(C)c3)ccc12 (configuration not stated),nt,i,nt,i,i,
COc1ccc(-c2oc3cccnc3c2/C=C/c2ccc(OC)c(OC)c2)cc1,i,i,i,i,i,
C[C@H](CO)N1C[C@H](C)[C@@H](CN(C)C(=O)Nc2ccc(C(F)(F)F)cc2)Oc2ccc(NS(=O)(=O)c3ccccc3)cc2C1=O,i,i,46,i,i,PREPL confirm=45
CCNC(=O)C1(C)CCN(C(=O)c2ccc(OC)cc2OC)C1 (configuration not stated),nt,nt,nt,i,i,
COc1cccc(C(C)(O)c2nc(-c3ccc(S(C)(=O)=O)cc3)cs2)c1 (configuration not stated),nt,nt,nt,i,i,
O=C(NNc1c2ccccc2nc2ccccc12)c1ccccc1O,i,i,46.3,i,i,PREPL confirm=i
Nc1cc([N+](=O)[O-])cc2oc(-c3ccccc3)cc12,i,i,53,i,i,PREPL confirm=54
COC(=O)CCC(=O)OC1(C)C(=O)C2=CN(Cc3ccccc3)C(c3ccc(OC)cc3)=CC2=C(Br)C1=O (configuration not stated),i,i,46,i,i,PREPL confirm=i
CCC[C@@H](CN1CCC[C@H]1CN1C(N)=NC[C@H]1C(C)C)N1C[C@@H]([C@H](C)CC)N(CCCC2CCCC2)C1=N,i,i,58.7,i,i,PREPL confirm=54.3
Cc1cc(C)cc(NC(=S)N2CCC(NC(=O)c3ccco3)CC2)c1,i,i,i,i,i,
Cc1ccc(C(=O)NC(=S)Nc2ccc(N3CCN(C(=O)c4ccco4)CC3)cc2)cc1,i,i,47.9,i,i,PREPL confirm=i
O=C(N/N=C/c1ccc(OCc2ccccc2)cc1)c1cc[n+](Cc2ccccc2)cc1,i,i,53,i,i,PREPL confirm=i
Nc1ccc(Nc2nc(-c3ccncc3)cs2)cc1,i,i,43.6,i,i,
COc1ccc(OCC(=O)NNc2c3ccccc3nc3ccccc23)cc1,i,i,43.7,i,i,PREPL confirm=50.2
COCCCNc1nc(N)c([N+](=O)[O-])c(Nc2cc(OC)ccc2OC)n1,i,nt,i,i,i,
NC(=O)[C@@H]1CCCNc2c(I)cc([N+](=O)[O-])cc2C(=O)N[C@@H](CCCN=C(N)N)C(=O)N[C@@H](CCCN=C(N)N)C(=O)N1,i,nt,61.0,nt,nt,PREPL confirm=58.8
COc1cc(/C=C2/SC(=Nc3ccc(O)cc3)NC2=O)cc(OC)c1O,57.8,i,i,i,i,
N#Cc1c(N)nc2c3c(sc(=N)c2c1N)NC(=O)CC3c1ccccc1 (configuration not stated),i,i,50,i,i,PREPL confirm=i
COC(=O)CCC(=O)OC1(C)C(=O)C=C2C=C(C3CC3)N(CCc3c[nH]c4ccccc34)C=C2C1=O (configuration not stated),i,i,63,i,i,PREPL confirm=52
Nc1c(C(=O)NCc2ccccc2)c2nc3ccccc3nc2n1CCCN1CCOCC1,i,i,45,i,i,PREPL confirm=i
O=S(=O)(CCc1ccncc1)c1ccc(Cl)cc1,i,i,i,i,i,
CN1OC[C@@H]2CN(C(=O)CCc3ccccc3)[C@H](c3cccc(-c4ccccc4)c3)C[C@@H]21,nt,i,nt,i,i,
NC(=O)[C@@H]1CCCN1C(=O)[C@@H](Cc1ccccc1)NC(=O)[C@H]1O[C@@H](n2ccc(N)nc2=O)[C@H](O)[C@@H]1O,nt,nt,nt,i,i,
Cc1cc(NC(=O)c2cc([N+](=O)[O-])cc([N+](=O)[O-])c2C)no1,i,i,i,i,i,
CN(CC(O)COCc1ccccc1F)C1CCCCC1 (configuration not stated),i,i,44,i,i,PREPL confirm=i
O=C(C(=O)N1CCC(CNS(=O)(=O)c2cc(C(F)(F)F)cc(C(F)(F)F)c2)CC1)c1cc2ccccc2o1,nt,nt,nt,i,i,
